The source of these data is ChEMBL document CHEMBL1139391, “Synthesis and structure-activity relationship of benzetimide derivatives as human CXCR3 antagonists” (Bioorg Med Chem Lett, 2008).

Bounds are passed on as bounds.

The target of assay [1] is T1, Muscarinic acetylcholine receptor M2 (Homo sapiens, UniProt P08172).
T1 sequence (P08172 whole entry): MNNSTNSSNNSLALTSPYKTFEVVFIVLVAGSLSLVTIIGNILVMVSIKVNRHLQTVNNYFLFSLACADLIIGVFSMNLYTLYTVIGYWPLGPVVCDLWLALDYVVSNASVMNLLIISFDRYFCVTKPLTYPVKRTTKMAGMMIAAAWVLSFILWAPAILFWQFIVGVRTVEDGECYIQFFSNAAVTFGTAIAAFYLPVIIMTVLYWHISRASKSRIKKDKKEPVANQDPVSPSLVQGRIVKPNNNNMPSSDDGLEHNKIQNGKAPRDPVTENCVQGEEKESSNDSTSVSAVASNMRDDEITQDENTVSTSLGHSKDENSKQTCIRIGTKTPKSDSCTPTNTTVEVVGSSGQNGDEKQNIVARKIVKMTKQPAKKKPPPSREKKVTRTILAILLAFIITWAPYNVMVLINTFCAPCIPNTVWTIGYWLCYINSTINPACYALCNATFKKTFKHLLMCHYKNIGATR
In words: Binding affinity to human muscarinic M2 receptor.

Assay [2] deals with T2, C-X-C chemokine receptor type 3 (Homo sapiens, UniProt P49682).
T2 sequence (P49682 whole entry): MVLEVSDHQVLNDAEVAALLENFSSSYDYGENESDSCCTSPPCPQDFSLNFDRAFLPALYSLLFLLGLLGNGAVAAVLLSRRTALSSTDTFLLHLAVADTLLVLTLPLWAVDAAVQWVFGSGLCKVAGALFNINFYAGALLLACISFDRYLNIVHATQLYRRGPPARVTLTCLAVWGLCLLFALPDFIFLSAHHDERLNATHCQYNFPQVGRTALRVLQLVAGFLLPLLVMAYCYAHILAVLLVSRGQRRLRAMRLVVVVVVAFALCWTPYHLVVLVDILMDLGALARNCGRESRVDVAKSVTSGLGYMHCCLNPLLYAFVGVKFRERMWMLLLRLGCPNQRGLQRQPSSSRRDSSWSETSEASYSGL
Kind of assay: Displacement of [125I]ITAC from CXCR3 in PHA/IL-2 activated human PBMC pretreated 30 mins before [125I]ITAC challenge after 1 hr by liquid scintillation counter. In short, it runs like this: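 Pre-incubated with compound for 30 min. 80 pM [125I]-ITAC (2000 Ci/mmol) added for 60 min at 4 °C. Harvested on polyethyleneimine-presoaked GF/B filters; radioactivity counted by liquid scintillation.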

Assay [3] addresses T2, C-X-C chemokine receptor type 3. Kind of assay: Antagonist activity at human CXCR3 expressed in CHO cells assessed as inhibition of ITAC-stimulated [35S]GTPgammaS binding pretreated 30 mins before ITAC challenge. Type of assay: functional, cell-based. For orientation: GTPγS is a poorly hydrolysed GTP analogue; its binding reports G protein activation.
For assay [4], the target named is T3, Muscarinic acetylcholine receptor M1 (Homo sapiens, UniProt P11229).
T3 sequence (P11229 whole entry): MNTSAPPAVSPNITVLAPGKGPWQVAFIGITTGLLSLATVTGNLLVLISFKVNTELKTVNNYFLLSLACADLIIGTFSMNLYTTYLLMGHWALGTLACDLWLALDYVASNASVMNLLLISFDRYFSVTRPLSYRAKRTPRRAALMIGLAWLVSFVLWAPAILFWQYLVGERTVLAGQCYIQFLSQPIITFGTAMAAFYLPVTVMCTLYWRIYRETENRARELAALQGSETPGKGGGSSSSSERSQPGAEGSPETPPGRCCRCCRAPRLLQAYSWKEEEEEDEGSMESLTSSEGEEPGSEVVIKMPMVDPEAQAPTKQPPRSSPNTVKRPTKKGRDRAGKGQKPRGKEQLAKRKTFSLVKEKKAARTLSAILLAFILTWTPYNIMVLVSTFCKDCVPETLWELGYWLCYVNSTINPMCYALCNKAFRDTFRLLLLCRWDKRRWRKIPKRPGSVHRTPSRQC
In words: Binding affinity to human muscarinic M1 receptor.

Assay [5] addresses Muscarinic acetylcholine receptor M3 (Homo sapiens, UniProt P20309). In words: Binding affinity to human muscarinic M3 receptor.
A further assay has as its system PBMC. In words: Reduction of ITAC-induced migration in PHA/IL-2 activated human PBMC pretreated 10 mins before ITAC challenge after 3 hrs by fluorescent plate reader. The class given is functional, cell-based. In short, it runs like this:
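Cells pre-incubated with compound for 10 min at 25 °C. 80,000 cells per well placed on the filter topside, in 6-fold replicates. Lower wells held 3 nM human ITAC. After 3 h at 37 °C, non-migrated cells were removed and migrated cells quantified by fluorescence plate reader.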

In assay [6] the target is Interleukin-8 receptors, CXCR1/CXCR2 (Homo sapiens) (UniProt P25025+P25024). In words: Displacement of [125I]IL8 from human CXCR1/2 expressed in CHO cells at 10 uM. Type of assay: cell-based.
Assay [7] concerns the target T4, C-C chemokine receptor type 1 (Homo sapiens) (UniProt P32246).
T4 sequence (whole entry): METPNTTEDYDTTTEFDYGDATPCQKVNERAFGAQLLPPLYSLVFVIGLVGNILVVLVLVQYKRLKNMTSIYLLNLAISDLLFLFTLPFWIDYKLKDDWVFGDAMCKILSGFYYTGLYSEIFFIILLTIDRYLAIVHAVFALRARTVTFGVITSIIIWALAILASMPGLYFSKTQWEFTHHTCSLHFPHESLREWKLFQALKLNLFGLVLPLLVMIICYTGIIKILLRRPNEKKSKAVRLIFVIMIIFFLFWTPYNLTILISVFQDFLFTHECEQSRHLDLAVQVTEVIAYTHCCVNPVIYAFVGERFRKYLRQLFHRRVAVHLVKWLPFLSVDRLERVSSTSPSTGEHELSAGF
In words: Displacement of [125I]MIP1alpha from human CCR1 expressed in CHO cells at 10 uM. The class given is cell-based. On the technique in general: In a radioligand displacement assay an active substance lowers the binding of a labelled ligand.

The target in assay [8] is C-C chemokine receptor type 2 (Homo sapiens) (UniProt P41597). In words: Displacement of [125I]MCP1 from human CCR2 expressed in CHO cells at 10 uM. The class given is cell-based.
The target in assay [9] is T5, CX3C chemokine receptor 1 (Homo sapiens) (UniProt P49238).
T5 sequence (whole entry): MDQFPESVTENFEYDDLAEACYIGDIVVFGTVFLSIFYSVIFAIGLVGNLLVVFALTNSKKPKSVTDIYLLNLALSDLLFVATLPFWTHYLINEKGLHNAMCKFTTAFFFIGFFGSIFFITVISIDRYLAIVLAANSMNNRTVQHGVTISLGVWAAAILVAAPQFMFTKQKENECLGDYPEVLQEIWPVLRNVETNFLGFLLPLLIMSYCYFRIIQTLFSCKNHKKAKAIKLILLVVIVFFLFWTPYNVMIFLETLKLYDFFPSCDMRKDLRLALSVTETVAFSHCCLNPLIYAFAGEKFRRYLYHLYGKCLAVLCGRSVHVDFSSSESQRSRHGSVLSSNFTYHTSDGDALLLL
In words: Displacement of [125I]fractalkine from human […] expressed in CHO cells at 10 uM. Type of assay: cell-based.

Assay [10] has as its target T6, C-C chemokine receptor type 4 (Homo sapiens) (UniProt P51679).
T6 sequence (whole entry): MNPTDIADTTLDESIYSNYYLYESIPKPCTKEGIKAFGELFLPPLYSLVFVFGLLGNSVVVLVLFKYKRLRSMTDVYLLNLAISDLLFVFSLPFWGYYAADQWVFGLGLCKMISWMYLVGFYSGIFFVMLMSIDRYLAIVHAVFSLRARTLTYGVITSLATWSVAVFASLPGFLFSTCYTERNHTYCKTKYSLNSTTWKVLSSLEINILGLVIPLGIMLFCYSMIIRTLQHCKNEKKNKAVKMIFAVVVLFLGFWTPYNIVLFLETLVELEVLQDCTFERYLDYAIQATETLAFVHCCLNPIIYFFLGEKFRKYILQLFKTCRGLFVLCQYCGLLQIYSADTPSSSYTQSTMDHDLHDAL
In words: Displacement of [125I]TARC from human CCR4 expressed in CHO cells at 10 uM. The class given is cell-based.

Chain of Muscarinic acetylcholine receptor M3 (P20309 whole entry): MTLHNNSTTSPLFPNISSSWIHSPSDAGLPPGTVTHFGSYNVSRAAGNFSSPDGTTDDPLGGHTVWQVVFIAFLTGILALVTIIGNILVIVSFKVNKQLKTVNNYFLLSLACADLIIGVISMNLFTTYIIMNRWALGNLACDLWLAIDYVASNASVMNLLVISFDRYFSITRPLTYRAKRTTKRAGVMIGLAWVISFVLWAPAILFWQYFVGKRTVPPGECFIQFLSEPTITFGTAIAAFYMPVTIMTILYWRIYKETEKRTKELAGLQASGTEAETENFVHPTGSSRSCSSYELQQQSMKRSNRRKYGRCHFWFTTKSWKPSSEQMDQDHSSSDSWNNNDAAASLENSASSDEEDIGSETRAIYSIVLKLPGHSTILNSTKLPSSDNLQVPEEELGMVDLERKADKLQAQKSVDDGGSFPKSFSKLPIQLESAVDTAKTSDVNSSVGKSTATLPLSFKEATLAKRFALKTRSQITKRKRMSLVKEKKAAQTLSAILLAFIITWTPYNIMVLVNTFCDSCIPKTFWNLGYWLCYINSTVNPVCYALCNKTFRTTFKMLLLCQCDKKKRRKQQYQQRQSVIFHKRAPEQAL
Chain of C-C chemokine receptor type 2 (Homo sapiens) (P41597 whole entry, looked up): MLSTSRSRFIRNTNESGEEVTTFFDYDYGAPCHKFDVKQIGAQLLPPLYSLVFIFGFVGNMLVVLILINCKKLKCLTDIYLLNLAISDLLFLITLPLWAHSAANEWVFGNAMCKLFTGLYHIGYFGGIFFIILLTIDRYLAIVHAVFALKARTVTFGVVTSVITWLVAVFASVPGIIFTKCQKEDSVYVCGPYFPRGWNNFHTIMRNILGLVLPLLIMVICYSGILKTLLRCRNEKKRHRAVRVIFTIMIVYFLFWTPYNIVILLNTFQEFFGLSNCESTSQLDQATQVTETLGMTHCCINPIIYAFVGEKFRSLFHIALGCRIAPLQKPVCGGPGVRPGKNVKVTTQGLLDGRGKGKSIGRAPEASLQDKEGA

For orientation: IC50 means the midpoint of a concentration-inhibition curve. For the compound `O=C1CCC(c2ccccc2)(C2CCN(Cc3ccc(Br)cc3)CC2)C(=O)N1` (stereo in doubt; (-)-1a) [listing 1 of 2 here], the IC50 was > 10 µM in assay [1]; 0.33 µM in assay [2]; 0.61 µM in assay [3]; 9.6 µM in assay [4]; > 10 µM in assay [5]; 0.69 µM with PBMC.
The inhibition is the change of the read-out against control, counted positive when it falls. Low values mean little suppression, high ones strong suppression. For `O=C1CCC(c2ccccc2)(C2CCN(Cc3ccc(Br)cc3)CC2)C(=O)N1` (stereo in doubt; (-)-1a) [listing 2 of 2 here], the inhibition in assay [6], in assay [7], in assay [8], in assay [9] and in [10] was < 25% in each case.
